LYPLA2 inh: LYPLA2 (human) inhibition in PME1 counter-screen. inhibition, % at 5.9 µM. actives 0.38% (n = 320,000). recombinant LYPLA2, FP-Rh probe fluorescence polarization. O95372;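 active = inhibition above the screen-wide mean plus 3 SD, limit set per campaign, cut at about 26% in these data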;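 also: 0% = LYPLA2 with DMSO and 100% = wells lacking LYPLA2 enzyme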
Target sequence (O95372 whole entry, looked up): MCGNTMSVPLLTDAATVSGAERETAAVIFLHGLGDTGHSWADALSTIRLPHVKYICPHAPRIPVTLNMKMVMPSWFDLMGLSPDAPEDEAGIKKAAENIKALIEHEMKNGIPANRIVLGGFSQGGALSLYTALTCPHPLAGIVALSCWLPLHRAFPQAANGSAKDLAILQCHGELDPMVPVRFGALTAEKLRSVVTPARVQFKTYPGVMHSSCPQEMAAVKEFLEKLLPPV
LYPLA1 counter: blocks human lysophospholipase 1, a PME1 counter-screen. recombinant LYPLA1, FP-Rh probe fluorescence polarization. inhibition, % at 5.9 µM. actives 0.16% (n = 320,000);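 active = inhibition above the mean of all tested compounds plus 3 SD, set per campaign, cut at about 14% in these data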;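 also: inhibitors block serine hydrolase probe labeling of LYPLA1 so polarization falls; 0% = enzyme with DMSO and 100% = wells lacking LYPLA1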
Target sequence (O75608 whole entry, looked up): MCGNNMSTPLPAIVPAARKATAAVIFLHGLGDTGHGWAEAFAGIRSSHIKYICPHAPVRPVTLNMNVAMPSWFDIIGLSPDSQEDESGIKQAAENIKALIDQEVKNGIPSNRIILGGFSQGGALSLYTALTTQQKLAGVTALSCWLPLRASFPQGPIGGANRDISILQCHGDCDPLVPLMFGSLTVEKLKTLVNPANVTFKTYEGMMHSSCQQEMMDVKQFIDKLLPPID
procasp3 activ: activators of human procaspase-3. P42574. AID 463141. actives 0.11% (n = 330,000). activation, % at 8.5 µM. recombinant procaspase-3 D3A, Ac-DEVD-pNA absorbance 405 nm;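 active = activation above the mean of all tested compounds plus 3 SD, cut at about 21% in these data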;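 also: 0% = DMSO alone and 100% = DMSO wells spiked with extra 5 µM PC-3 D3A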
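Assay system – Procaspase-3 D3A mutant · Benchmarks – DMSO low control, extra-enzyme high control · Technique – 405 nm absorbance of p-nitroaniline, reads at 0 and 120 min · Doses – 8.5 µM nominal · Measure – % activation between DMSO and enzyme-spiked controls · Also added – Ac-DEVD-pNA chromogenic peptide substrate · Schedule – 1 h compound preincubation, 2 h substrate hydrolysis at 25 °C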
PME-1 inh: blocks human protein phosphatase methylesterase 1 | Q9Y570 | recombinant PME-1, FP-Rh probe fluorescence polarization | inhibition, % at 5.9 µM | actives 0.53% (n = 320,000);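 active = inhibition above the campaign mean of all compounds plus 3 SD, cut at about 26% in these data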;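 also: competitive labeling of PME-1 active site by serine hydrolase directed probe; 0% = PME-1 with DMSO and 100% = wells lacking PME-1 enzyme; inhibitors block probe labeling so polarization falls and inhibition rises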
procasp7 counter: activates human procaspase-7, counter-screen for procaspase-3 activators. AID 463210. activation, % at 8.5 µM. actives 0.093% (n = 330,000). P55210. recombinant procaspase-7, Ac-DEVD-pNA absorbance 405 nm; D23A/D198A/D206A triple mutant, cannot self-cleave; scale: DMSO 0, 5 µM enzyme 100;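 active = percent activation above the screen-wide mean plus 3 SD, cut at about 25% in these data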
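Test system: Procaspase-7 triple mutant (PC-7 D3A). Also added: Ac-DEVD-pNA substrate, 400 µM as added. Schedule: 1 h enzyme–compound preincubation and 2 h substrate reaction, both 25 °C. Signal: p-Nitroaniline absorbance at 405 nm, read at 0 and 120 min. Control set: low DMSO alone, high DMSO plus 5 µM PC-7.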
Fam108B inh: Fam108B inhibition, counter-screen for RBBP9 inhibitors | recombinant Fam108B, FP-Rh probe fluorescence polarization | inhibition, % at 9.51 µM | actives 0.33% (n = 300,000);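 active = inhibition above the screen mean inhibition plus 3 SD, computed separately per campaign, cut at about 18% in these data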;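 also: inhibitors lower polarization as less probe binds the enzyme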
LYPLA1 conf: LYPLA1 (human) inhibition, confirmation counter-screen; AID 2233; inhibition, % at 5.9 µM; shares compounds with LYPLA1 counter; actives 69% (n = 480); recombinant LYPLA1, FP-Rh probe fluorescence polarization;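 active = mean inhibition across replicates above the hit cutoff set in the primary screen, cut at about 15% in these data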;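 also: loss of FP-Rh probe labeling of LYPLA1 seen as lower polarization; 0% = LYPLA1 with DMSO and 100% = wells lacking LYPLA1 enzyme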
Active calls of the source: *; nt = not tested or not shown. Most compounds without a hit are left out; they make up all but 1% or so of the library.

SMILES	LYPLA2 inh	LYPLA1 counter	procasp3 activ	PME-1 inh	procasp7 counter	Fam108B inh	LYPLA1 conf
COc1cc(NC(=O)Nc2ccc(Cl)c(Cl)c2)c(C(=O)O)cc1OC	9	20*	-3	18	2	5	18*
Cc1ccc([N+](=O)[O-])c(OCCCN2CCC(Cc3ccccc3)CC2)c1	27*	36*	-1	-5	2	1	52*
O=C(COc1ccc(Br)cc1)N1CCN(c2ccc([N+](=O)[O-])c(N3CCCCC3)c2)CC1	7	66*	2	2	-4	7	76*
COC(=O)/C(C#N)=C\c1c(OC)[nH]c2ccccc12	-1	20*	-9	-2	-9	3	3
CCN(CC)S(=O)(=O)c1cccc(-c2nnc(SCCOc3ccccc3)o2)c1	1	41*	-5	-10	3	-6	51*
CCN(CC)S(=O)(=O)c1ccc2c(c1)N(CC(=O)N1CCC(C(N)=O)CC1)C(=O)CO2	-6	1	2	-12	1	-3	nt
Cn1c(-c2ccc(Cl)nc2)nc2cc(Cl)ccc21	5	0	-3	-2	-7	1	nt
COc1ccc(C(=O)NCC(=O)N2CCCC(C(F)(F)F)C2)cc1OC (stereo not given)	-2	1	9	0	7	-2	nt
CCN1C(=O)c2cccc3c(N)ccc(c23)C1=O	23	15*	-18	23	0	12	12
CCc1ccc(NS(=O)(=O)c2ccc(OC)c(C)c2)cc1	-2	0	1	14	5	1	nt
COc1ccc(S(=O)(=O)Nc2ccc(Cc3ccncc3)cc2)cc1C	4	36*	8	19	-3	-6	47*
Cc1ccc2nc(-c3sc4nc(C)cc(C)c4c3N)[nH]c2c1	9	15*	4	30*	3	4	2
CSc1nc(C(=O)N2CCCC(Nc3ccc(C)c(C)c3)C2)cs1 (stereo not given)	4	2	4	6	-2	3	nt
CC1=C/C(=C\c2ccc(Br)o2)C(=O)O1	3	-1	-5	-4	-12	3	nt
COc1ccccc1C(=O)Nc1ccc2c(c1)nc1n2CCN(Cc2ccccc2)C1	11	28*	5	-18	7	1	4
CN(C(=O)c1ccc(NC(=O)Cc2cccc([N+](=O)[O-])c2)cc1)C1CC1	18	42*	2	4	4	nt	35*
COc1ccc(S(=O)(=O)NCc2ccc(C(=O)N3CCN(c4ccccn4)CC3)cc2)cc1	8	-1	-1	9	-3	-4	nt
COc1ccc(-c2cn3cccnc3n2)cc1NC(=O)C(C)Oc1ccccc1 (stereo not given)	-1	-1	6	-6	-4	-5	nt
O=C(C1CCCN1S(=O)(=O)c1cccc2cccnc12)N1CCn2c1nc1ccccc12 (stereo not given)	-5	2	2	-2	6	2	nt
Cc1nc(SCc2nc3c(F)cccc3[nH]2)c2oc3ccccc3c2n1	nt	nt	2	nt	9	nt	nt
COc1ccc2c(c1)CCc1c(C(=O)N3CCCc4ccccc43)noc1-2	10	34*	1	3	-7	-4	35*
NC(=O)c1cc2cc([N+](=O)[O-])ccc2oc1=O	-1	-4	16	-8	21	-3	nt
CC(C)(C)c1ccc(C(=O)N2CCC(C(=O)NC3CC3)CC2)cc1	4	-3	-1	3	-3	-4	nt
COc1cc(CNCCCN2CCOCC2)c(Br)cc1OCC(=O)Nc1ccccc1C	9	17*	6	5	-5	3	0
CCOc1ccc(NC(=S)NC(=O)c2c(Br)cnn2C)c([N+](=O)[O-])c1	21	18*	-4	2	3	-2	59*
SMILES	LYPLA2 inh	LYPLA1 counter	procasp3 activ	PME-1 inh	procasp7 counter	Fam108B inh	LYPLA1 conf
CSCc1ccc(C(=O)N2CCC(N3CCC(C(=O)NC(C)C)CC3)CC2)o1	2	1	-2	-9	-1	-10	nt
CCOc1ncccc1C(=O)OCC(=O)NCCc1ccc(S(N)(=O)=O)cc1	5	0	2	6	-7	nt	nt
O=C(COc1ccccc1[N+](=O)[O-])N/N=C/c1ccc(O)c([N+](=O)[O-])c1	-17	-4	0	1	3	-8	nt
Oc1ccc(Br)cc1CNc1cccc2cccnc12	-13	-15	0	11	-1	4	nt
O=C(CSc1nnc(-c2ccco2)o1)N1CCN(c2ccccc2)CC1	4	20*	-1	-1	3	-1	28*
O=C(O)c1cccc2c1-c1ccccc1/C2=N\Nc1ccccc1	3	2	-8	4	-6	1	nt
O=C(O)c1cccc(N/N=C/c2cc(Br)cc(Br)c2O)c1	14	24*	-3	58*	2	18	20*
CCOc1ccccc1C(C(=O)NC1CCCC1)N(C(=O)c1csnn1)C1CC1 (stereo not given)	5	2	0	1	-5	1	nt
CN(CCCC1CCCC1)C(=O)c1cc(COc2ccc(F)c(F)c2)on1	12	16*	1	-6	10	-4	28*
O=C(COc1cccnc1[N+](=O)[O-])c1ccc(Cl)s1	2	-3	-29	6	-40	5	nt
O=C(CSc1n[nH]c(=O)[nH]c1=O)Nc1ccc2c(c1)C(=O)c1ccccc1C2=O	16	14*	-4	8	-2	12	5
O=C(O)c1ccc(CSc2nc3ccccc3c(=O)n2-c2ccccc2)cc1	22	17*	3	2	-4	-2	27*
Cc1cc(C)cc(N(CC(=O)NC2CCCC2)C(=O)CNC(=O)c2cccs2)c1	2	-1	13	8	7	-4	nt
COc1ccc([N+](=O)[O-])cc1NC(=O)C(C)N1CCN(C(=O)c2ccco2)CC1 (stereo not given)	-2	16*	-2	-5	1	-4	22*
CCCN(C(=O)COC(=O)Cn1c(=O)oc2ccccc21)c1c(N)n(Cc2ccccc2)c(=O)[nH]c1=O	-2	-1	10	4	-3	1	nt
CC(C)N(C(=O)COC(=O)c1ccc(O)cc1)C(C)C	-3	-1	-7	-1	0	0	nt
COc1cc(C(=O)NCCC2=CCCCC2)ccc1OCc1c(C)noc1C	10	2	6	-6	-9	nt	nt
O=C(O)c1ccc(N2N=C(c3ccccc3)CC2c2ccccc2)cc1 (stereo not given)	-4	-2	4	2	-5	7	nt
